One assay deals with T47D. Kind of assay: Selectivity ratio of IC50 for progesterone receptor in human T47D cells to IC50 for glucocorticoid receptor in human A549 cells. The assay is classed as cell-based. The method, boiled down: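 Ratio calculated by dividing the IC50 from the T47D alkaline phosphatase assay by the IC50 from the A549 cell-based functional assay, with both measured in this work. It serves as an index of how well PR and GR antagonism are separated. Mifepristone was run alongside as the reference compound.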

Another assay deals with T1, Glucocorticoid receptor (Homo sapiens, UniProt P04150).
T1 sequence (P04150 whole entry): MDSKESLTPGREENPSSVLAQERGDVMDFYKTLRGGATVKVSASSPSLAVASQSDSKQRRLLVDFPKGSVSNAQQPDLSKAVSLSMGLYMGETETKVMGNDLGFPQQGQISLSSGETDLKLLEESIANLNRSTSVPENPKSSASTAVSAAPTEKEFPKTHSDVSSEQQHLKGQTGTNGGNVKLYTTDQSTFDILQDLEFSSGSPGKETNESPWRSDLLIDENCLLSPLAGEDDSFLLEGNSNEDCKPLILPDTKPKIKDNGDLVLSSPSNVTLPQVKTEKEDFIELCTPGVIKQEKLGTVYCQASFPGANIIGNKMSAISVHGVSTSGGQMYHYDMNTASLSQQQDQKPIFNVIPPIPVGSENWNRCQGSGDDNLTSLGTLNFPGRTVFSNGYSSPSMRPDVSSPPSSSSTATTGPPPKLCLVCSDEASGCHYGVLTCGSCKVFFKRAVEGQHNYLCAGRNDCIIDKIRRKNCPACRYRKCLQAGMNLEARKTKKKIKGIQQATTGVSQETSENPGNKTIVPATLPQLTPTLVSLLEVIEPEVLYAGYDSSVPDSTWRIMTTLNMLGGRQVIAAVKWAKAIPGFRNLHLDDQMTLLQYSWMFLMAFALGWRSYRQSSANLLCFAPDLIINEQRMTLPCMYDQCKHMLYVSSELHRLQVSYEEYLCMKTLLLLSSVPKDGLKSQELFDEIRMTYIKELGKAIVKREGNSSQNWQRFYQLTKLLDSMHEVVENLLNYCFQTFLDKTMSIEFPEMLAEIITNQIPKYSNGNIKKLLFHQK
The assay can be described thus: Antagonist activity at glucocorticoid receptor in human A549 cells assessed as inhibition of dexamethasone-induced transcription at GRE after 24 hrs by luciferase reporter gene assay. It counts as functional, cell-based.

For another assay, the target named is T2, Progesterone receptor (Homo sapiens, UniProt P06401).
T2 sequence (P06401 whole entry): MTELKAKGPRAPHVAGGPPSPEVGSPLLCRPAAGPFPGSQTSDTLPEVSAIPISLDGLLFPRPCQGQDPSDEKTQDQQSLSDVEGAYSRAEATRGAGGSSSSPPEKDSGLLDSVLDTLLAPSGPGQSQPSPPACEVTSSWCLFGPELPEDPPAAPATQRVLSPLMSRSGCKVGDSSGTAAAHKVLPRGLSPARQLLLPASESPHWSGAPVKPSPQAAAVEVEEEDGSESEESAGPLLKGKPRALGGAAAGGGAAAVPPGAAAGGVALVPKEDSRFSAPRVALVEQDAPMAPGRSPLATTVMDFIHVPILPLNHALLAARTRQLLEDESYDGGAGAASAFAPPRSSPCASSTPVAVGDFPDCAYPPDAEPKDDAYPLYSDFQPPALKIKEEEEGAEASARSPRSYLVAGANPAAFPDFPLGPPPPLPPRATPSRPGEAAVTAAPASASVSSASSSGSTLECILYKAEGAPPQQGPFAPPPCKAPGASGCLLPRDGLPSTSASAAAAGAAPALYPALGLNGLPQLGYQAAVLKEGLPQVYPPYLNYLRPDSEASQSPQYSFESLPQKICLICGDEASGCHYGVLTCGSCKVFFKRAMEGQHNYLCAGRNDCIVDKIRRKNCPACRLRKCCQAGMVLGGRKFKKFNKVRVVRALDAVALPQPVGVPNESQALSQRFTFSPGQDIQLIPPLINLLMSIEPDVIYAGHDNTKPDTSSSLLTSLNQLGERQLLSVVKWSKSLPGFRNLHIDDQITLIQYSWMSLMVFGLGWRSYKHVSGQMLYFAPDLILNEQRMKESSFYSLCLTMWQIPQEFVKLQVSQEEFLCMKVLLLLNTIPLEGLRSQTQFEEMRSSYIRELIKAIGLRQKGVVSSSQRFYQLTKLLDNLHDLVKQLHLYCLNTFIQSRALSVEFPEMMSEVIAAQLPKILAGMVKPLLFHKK
Kind of assay: Antagonist activity at progesterone receptor in human T47D cells assessed as inhibition of progesterone-induced alkaline phosphatase activity after 24 hrs by luminescence based assay. It counts as functional, cell-based.

Structures are written as SMILES. pIC50: −log10 of the molar value.

As to `CC#C[C@]1(NC=O)CC[C@H]2[C@@H]3CCC4=CC(=O)CCC4=C3[C@@H](c3ccc4ocnc4c3)C[C@@]21C`, the Ratio IC50 in the assay with T47D was 0.7. Also, the values for the pIC50 at Glucocorticoid receptor and at Progesterone receptor were 7.22 and 7.39, respectively.

As to `CC#C[C@]1(O)CC[C@H]2[C@@H]3CCC4=CC(=O)CCC4=C3[C@@H](c3ccc4oc(CC)nc4c3)C[C@@]21C`, the Ratio IC50 in the assay with T47D was 5. The pIC50 was 7.89 on Glucocorticoid receptor and 7.19 at Progesterone receptor.

Turning to `CC#C[C@]1(O)CC[C@H]2[C@@H]3CCC4=CC(=O)CCC4=C3[C@@H](c3ccc4oc(C(F)(F)F)nc4c3)C[C@@]21C`, in the assay on T47D, the Ratio IC50 was found to be 1.4. The pIC50 on Glucocorticoid receptor was 7.21; at Progesterone receptor it was 7.07.

With `CC#C[C@]1(NC=O)CC[C@H]2[C@@H]3CCC4=CC(=O)CCC4=C3[C@@H](c3ccc4oc(C(F)(F)F)nc4c3)C[C@@]21C`, the Ratio IC50 in the assay on T47D is 0.3. Further, the pIC50 is 6.85 at Glucocorticoid receptor and 7.34 on Progesterone receptor.

For `CC#C[C@]1(O)CC[C@H]2[C@@H]3CCC4=CC(=O)CCC4=C3[C@@H](c3ccc(N(C)C)cc3)C[C@@]21C`, the Ratio IC50 in the assay on T47D is 0.9.

On to `CC#C[C@]1(O)CC[C@H]2[C@@H]3CCC4=CC(=O)CCC4=C3[C@@H](c3ccc4ocnc4c3)C[C@@]21C`, for which, in the assay on T47D, the Ratio IC50 amounted to 2.2. Besides, the pIC50 on Glucocorticoid receptor was 7.35; on Progesterone receptor, 7.00.

Consider `CC#C[C@]1(O)CC[C@H]2[C@@H]3CCC4=CC(=O)CCC4=C3[C@@H](c3ccc4oc(C)nc4c3)C[C@@]21C`, for which the Ratio IC50 with T47D was 1.5. Besides, the figures for the pIC50 on Glucocorticoid receptor and on Progesterone receptor were 7.64 and 7.46, respectively.

The record behind these values is ChEMBL document CHEMBL1949497, “Synthesis and antihormonal properties of novel 11β-benzoxazole-substituted steroids” (Bioorg Med Chem Lett, 2012).
